Reference: ChEMBL document CHEMBL1629542, “Epigallocatechin gallate inactivates clinical isolates of herpes simplex virus” (Antimicrob Agents Chemother, 2008)
Activity calls are given as the source filed them. No cut-off for these calls is given here.

Experiments:
Human alphaherpesvirus 2 [1] = experiment: Antiviral activity against Human herpesvirus 2 strain 333 infected in African green monkey CV1 cells assessed as log reduction viral titer at 12.5 ug/ml; type: functional, CV-1
In short: (§1)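 HSV-2 (clinical swab isolates or strain 333) was grown in CV-1 cells and used as clarified supernatant. Virus was exposed to graded EGCG for 1 h in RPMI 1640 with 1% FCS, pH 7.4. Tenfold dilutions were titrated on CV-1 cells, three wells each, 5 days at 37°C, scoring CPE. TCID50 was calculated by Reed-Muench. IC99 was read graphically as 99% titer drop from the zero-concentration titer. Mean of three experiments.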

Human alphaherpesvirus 2 [2] = experiment: Antiviral activity against Human herpesvirus 2 isolate P2 infected in African green monkey CV1 cells assessed as log reduction viral titer at 50 uM; type: functional, CV-1; in short: as §1
Human alphaherpesvirus 1 [3] = experiment: Antiviral activity against Human herpesvirus 1 isolate P56 infected in African green monkey vero cells assessed as reduction in viral titer; type: functional, organism-based; details: Human alphaherpesvirus 1, isolate P56, Vero
In short: (§2)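 Laboratory HSV-1 F1 or patient-swab HSV-1 isolates were prepared as clarified Vero supernatants. They were incubated 1 h with a range of EGCG concentrations in RPMI 1640/1% FCS at pH 7.4. Titres were determined on Vero cells by 5-day CPE endpoint (Reed-Muench). IC99 was read graphically as 99% titre drop from untreated; mean ± SD, three experiments.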

Human alphaherpesvirus 2 [4] = experiment: Antiviral activity against Human herpesvirus 2 isolate P22 infected in African green monkey CV1 cells assessed as log reduction in viral titer at 100 uM within 20 mins; type: functional, CV-1
In short: (§3)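 Time course: clarified CV-1 supernatant of HSV-2 (clinical isolates or strain 333) was exposed to 100 μM EGCG for increasing times. It was then titrated by tenfold dilution on CV-1 cells, three wells per dilution, for 5 days at 37°C with CPE read-out. Reed-Muench TCID50 was compared with the untreated titer. Mean of three separate experiments.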

Human alphaherpesvirus 1 [5] = experiment: Antiviral activity against Human herpesvirus 1 isolate P32 infected in African green monkey vero cells assessed as log reduction in viral titer at 100 uM within 20 mins; type: functional
In short: (§4)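 In the time course, HSV-1 clinical isolates (clarified Vero supernatants) were exposed to 100 μM EGCG for varying times up to 60 min. Residual infectivity was then titrated on Vero cells by 5-day CPE endpoint with Reed-Muench calculation. Mean ± SD of three separate experiments.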

Human alphaherpesvirus 2 [6] = experiment: Antiviral activity against Human herpesvirus 2 strain 333 infected in African green monkey vero cells assessed as log reduction in viral titer at 100 uM after 60 mins; type: functional
In short: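 Lab strain HSV-2 333 was grown and titrated either in CV-1 cells or in Vero cells. Virus was incubated with 100 μM EGCG for 60 min, then titrated as tenfold dilutions for 5 days at 37°C with CPE scoring. Reed-Muench TCID50 of treated versus control virus gave the titer decrease. Mean of three experiments.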

Human alphaherpesvirus 1 [7] = experiment: Antiviral activity against Human herpesvirus 1 isolate P56 infected in African green monkey vero cells assessed as log reduction in viral titer at 100 uM within 10 mins; type: functional; in short: as §4
Human alphaherpesvirus 1 [8] = experiment: Antiviral activity against Human herpesvirus 1 isolate P38 infected in African green monkey vero cells assessed as log reduction in viral titer at 50 uM; type: functional; in short: as §2
Human alphaherpesvirus 1 [9] = experiment: Antiviral activity against Human herpesvirus 1 isolate P38 infected in African green monkey vero cells assessed as log reduction in viral titer at 100 uM after 30 mins; type: functional; in short: as §4
Human alphaherpesvirus 1 [10] = experiment: Antiviral activity against Human herpesvirus 1 isolate P15 infected in African green monkey vero cells assessed as reduction in viral titer; type: functional, organism-based; details: Human alphaherpesvirus 1, isolate P15, Vero; in short: as §2
Human alphaherpesvirus 1 [11] = experiment: Antiviral activity against Human herpesvirus 1 isolate P42 infected in African green monkey vero cells assessed as log reduction in viral titer at 100 uM after 40 to 60 mins; type: functional; in short: as §4
Human alphaherpesvirus 1 [12] = experiment: Antiviral activity against Human herpesvirus 1 isolate P25 infected in African green monkey vero cells assessed as reduction in viral titer at 100 uM; type: functional, organism-based; in short: as §2
Human alphaherpesvirus 1 [13] = experiment: Antiviral activity against Human herpesvirus 1 isolate P15 infected in African green monkey vero cells assessed as log reduction in viral titer at 50 uM; type: functional; in short: as §2
Human alphaherpesvirus 1 [14] = experiment: Antiviral activity against Human herpesvirus 1 isolate P25 infected in African green monkey vero cells assessed as log reduction in viral titer at 100 uM after 40 to 60 mins; type: functional; in short: as §4
Human alphaherpesvirus 2 [15] = experiment: Antiviral activity against Human herpesvirus 2 isolate P47 infected in African green monkey CV1 cells assessed as log reduction in viral titer at 100 uM within 10 mins; type: functional, CV-1; in short: as §3
Human alphaherpesvirus 1 [16] = experiment: Antiviral activity against Human herpesvirus 1 isolate P56 infected in African green monkey vero cells assessed as reduction in viral titer at 100 uM; type: functional, organism-based; in short: as §2
Human alphaherpesvirus 1 [17] = experiment: Antiviral activity against Human herpesvirus 1 isolate P38 infected in African green monkey vero cells assessed as reduction in viral titer at 100 uM; type: functional, organism-based; in short: as §2
Human alphaherpesvirus 2 [18] = experiment: Antiviral activity against Human herpesvirus 2 isolate P47 infected in African green monkey CV1 cells assessed as log reduction in viral titer at 100 uM within 20 mins; type: functional, CV-1; in short: as §3
Human alphaherpesvirus 2 [19] = experiment: Antiviral activity against Human herpesvirus 2 isolate P12 infected in African green monkey CV1 cells assessed as log reduction viral titer at 50 uM; type: functional, CV-1
In short: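 HSV-2 patient-swab isolates were grown as clarified CV-1 supernatants and incubated 1 h with a range of EGCG concentrations (RPMI 1640/1% FCS, pH 7.4). They were titrated on CV-1 cells from 10-fold dilutions by 5-day CPE at 37°C, with Reed-Muench TCID50. IC99 was derived graphically as 99% reduction from zero-drug titre; mean ± SD, three experiments.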

Human alphaherpesvirus 2 [20] = experiment: Antiviral activity against Human herpesvirus 2 isolate P22 infected in African green monkey CV1 cells assessed as log reduction in viral titer at 12.5 uM; type: functional, CV-1; in short: as §1
Human alphaherpesvirus 1 [21] = experiment: Antiviral activity against Human herpesvirus 1 isolate P32 infected in African green monkey vero cells assessed as log reduction in viral titer at 100 uM after 30 mins; type: functional; in short: as §4
Human alphaherpesvirus 2 [22] = experiment: Antiviral activity against Human herpesvirus 2 isolate P11 infected in African green monkey CV1 cells assessed as log reduction in viral titer at 100 uM within 20 mins; type: functional, CV-1
In short: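 HSV-2 clinical isolates from clarified CV-1 supernatants were held with 100 μM EGCG for timed intervals, from 10 min onward. Surviving virus was titrated on CV-1 cells by 10-fold dilution and 5-day CPE scoring, with TCID50 by Reed-Muench. Values are mean ± SD, three experiments.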

Human alphaherpesvirus 2 [23] = experiment: Antiviral activity against Human herpesvirus 2 isolate P2 infected in African green monkey CV1 cells assessed as log reduction in viral titer at 12.5 uM; type: functional, CV-1; in short: as §1
Human alphaherpesvirus 1 [24] = experiment: Antiviral activity against Human herpesvirus 1 F1 assessed as decrease in labeled gB envelope glycoprotein at 100 uM after 2 hrs by electron microscopy; type: functional, organism-based
In short: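 Purified HSV-1 F1 virions were treated with 100 μM EGCG for 2 h, fixed in glutaraldehyde/paraformaldehyde and LR White-embedded without osmium. Nickel-grid sections were blocked with BSA and goat serum, then labelled overnight with anti-gB or anti-gD monoclonal (1:15) and 15 nm colloidal gold. Labelled versus unlabelled particles were counted in 10 fields of 100 particles; mean ± SD.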

Human alphaherpesvirus 2 [25] = experiment: Antiviral activity against Human herpesvirus 2 isolate P27 infected in African green monkey CV1 cells assessed as log reduction in viral titer at 12.5 uM; type: functional, CV-1; in short: as §1
Human alphaherpesvirus 2 [26] = experiment: Antiviral activity against Human herpesvirus 2 isolate P22 infected in African green monkey CV1 cells assessed as log reduction viral titer at 50 uM; type: functional, CV-1; in short: as §1

O=C(O[C@@H]1Cc2c(O)cc(O)cc2O[C@@H]1c1cc(O)c(O)c(O)c1)c1cc(O)c(O)c(O)c1 [EPIGALOCATECHIN GALLATE]
FC (Human alphaherpesvirus 2 [1]): 0.56 | FC (Human alphaherpesvirus 2 [2]): >4 | IC99 (Human alphaherpesvirus 1 [3]): 18.3 µM | FC (Human alphaherpesvirus 2 [4]): 3 | FC (Human alphaherpesvirus 1 [5]): 3 | FC (Human alphaherpesvirus 2 [6]): 4 | FC (Human alphaherpesvirus 1 [7]): 2 | FC (Human alphaherpesvirus 1 [8]): 2 | FC (Human alphaherpesvirus 1 [9]): 2 | IC99 (Human alphaherpesvirus 1 [10]): 48.4 µM | FC (Human alphaherpesvirus 1 [11]): 3 | Activity (Human alphaherpesvirus 1 [12]): Active | FC (Human alphaherpesvirus 1 [13]): 2 | FC (Human alphaherpesvirus 1 [14]): 3 | FC (Human alphaherpesvirus 2 [15]): 2 | Activity (Human alphaherpesvirus 1 [16]): Active | Activity (Human alphaherpesvirus 1 [17]): Active | FC (Human alphaherpesvirus 2 [18]): 3 | FC (Human alphaherpesvirus 2 [19]): >4 | FC (Human alphaherpesvirus 2 [20]): >=2 | FC (Human alphaherpesvirus 1 [21]): 2 | FC (Human alphaherpesvirus 2 [22]): 3 | FC (Human alphaherpesvirus 2 [23]): >=2 | Activity (Human alphaherpesvirus 1 [24]): Active | FC (Human alphaherpesvirus 2 [25]): >=2 | FC (Human alphaherpesvirus 2 [26]): >4
